Experiments:
[1] = molecular target: T1, Opioid receptors; mu/kappa/delta (Homo sapiens) (UniProt P41145+P41143+P35372); assay: Selectivity for kappa/Mu/Delta receptors was determined; 1/44/765; assay type: protein assay
[2] = molecular target: Kappa-type opioid receptor (Rattus norvegicus) (UniProt P34975); assay: Inhibition of Forskolin-Stimulated Adenylyl Cyclase in CHO cells expressing Opioid receptor kappa 1 at 10 uM relative to 100 nM Dyn A-(1-13)NH(2); assay type: functional, cell-based
Method in brief: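 Same κ-CHO forskolin (50 μM, 40 min, 37°) cyclic AMP assay, with phosphodiesterase and peptidase inhibitors. Maximal percent inhibition by peptide at 10 μM, expressed relative to the inhibition given by 100 nM Dyn A-(1-13)NH2. Cyclic AMP counts corrected for recovery using a [14C]cyclic AMP tracer.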

[3] = molecular target: T2, Kappa-type opioid receptor (Rattus norvegicus, UniProt P34975); assay: Inhibition of Forskolin-Stimulated Adenylyl Cyclase in CHO cells expressing Opioid receptor kappa 1; assay type: functional, cell-based
Method in brief: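 CHO cells stably expressing cloned rat κ-opioid receptors. Cultures incubated 40 min at 37° with 50 μM forskolin and varying peptide concentrations. Present: 50 μM RO20-1724 (phosphodiesterase inhibitor), plus 10 μM bestatin, 30 μM captopril and 50 μM L-leucyl-L-leucine. [3H]cyclic AMP counted, with [14C]cyclic AMP added for recovery correction. Mean ± SEM, generally n ≥ 3, some n = 2.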

Mu-type opioid receptor = Mu-type opioid receptor (Rattus norvegicus, UniProt P33535); assay: Binding affinity towards rat Opioid receptor mu 1 expressed in CHO cells of chinese hamster ovary was determined using [3H]DAMGO; assay type: cell-based
Method in brief: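 [3H]DAMGO displacement on cloned rat μ-opioid receptors stably expressed in CHO cells. Nonspecific binding defined with 10 μM unlabeled DAMGO. Peptidase inhibitors (10 μM bestatin, 30 μM captopril, 50 μM L-leucyl-L-leucine) and 3 mM Mg2+ included. Mean ± SEM, at least three separate assays.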

[4] = molecular target: T3, Delta-type opioid receptor (Mus musculus, UniProt P32300); assay: Binding affinity towards mouse Opioid receptor delta 1 expressed in CHO cells of chinese hamster ovary was determined using [3H]-[…] as radioligand; assay type: cell-based
Method in brief: (§1)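 Competition binding against [3H]DPDPE on cloned mouse δ-opioid receptors stably expressed in CHO cells. Nonspecific binding defined with 10 μM unlabeled DPDPE. Peptidase inhibitors present (10 μM bestatin, 30 μM captopril, 50 μM L-leucyl-L-leucine) plus 3 mM Mg2+. Mean ± SEM from at least three separate assays.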

[5] = molecular target: T2, Kappa-type opioid receptor; assay: Binding affinity towards rat Opioid receptor kappa 1 expressed in CHO cells of chinese hamster ovary was determined using [3H]diprenorphine as radioligand; assay type: cell-based
Method in brief: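 Cloned rat κ-opioid receptors stably expressed in CHO cells; affinity from competitive inhibition of [3H]diprenorphine binding. Nonspecific binding defined with 10 μM unlabeled Dyn A-(1-13)NH2. Assay buffer held 10 μM bestatin, 30 μM captopril, 50 μM L-leucyl-L-leucine and 3 mM Mg2+. Mean ± SEM, at least three separate assays.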

[6] = molecular target: T3, Delta-type opioid receptor; assay: Binding affinity towards mouse Opioid receptor delta 1 expressed in CHO cells of chinese hamster ovary was determined using [3H][…] as radioligand; assay type: cell-based; method in brief: as §1
[7] = molecular target: T1, Opioid receptors; mu/kappa/delta (Homo sapiens); assay: Selectivity for kappa/Mu/Delta receptors was determined; 1/14/>377; assay type: protein assay
[8] = molecular target: T1, Opioid receptors; mu/kappa/delta (Homo sapiens); assay: Selectivity for kappa/Mu/Delta receptors was determined 1/1.7/90; assay type: protein assay

T1 sequence (P35372 whole entry, looked up): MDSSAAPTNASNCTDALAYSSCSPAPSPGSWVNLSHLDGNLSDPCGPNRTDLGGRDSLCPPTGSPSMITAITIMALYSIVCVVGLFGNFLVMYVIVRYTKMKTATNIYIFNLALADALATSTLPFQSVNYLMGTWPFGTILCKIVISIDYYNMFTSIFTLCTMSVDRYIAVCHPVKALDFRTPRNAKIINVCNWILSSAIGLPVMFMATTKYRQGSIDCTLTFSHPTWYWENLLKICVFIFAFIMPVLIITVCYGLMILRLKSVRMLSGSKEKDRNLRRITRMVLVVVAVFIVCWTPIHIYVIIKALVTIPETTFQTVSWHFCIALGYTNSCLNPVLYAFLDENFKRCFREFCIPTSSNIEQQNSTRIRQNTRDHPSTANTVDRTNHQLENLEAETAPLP
T1 sequence (P41143 whole entry, looked up): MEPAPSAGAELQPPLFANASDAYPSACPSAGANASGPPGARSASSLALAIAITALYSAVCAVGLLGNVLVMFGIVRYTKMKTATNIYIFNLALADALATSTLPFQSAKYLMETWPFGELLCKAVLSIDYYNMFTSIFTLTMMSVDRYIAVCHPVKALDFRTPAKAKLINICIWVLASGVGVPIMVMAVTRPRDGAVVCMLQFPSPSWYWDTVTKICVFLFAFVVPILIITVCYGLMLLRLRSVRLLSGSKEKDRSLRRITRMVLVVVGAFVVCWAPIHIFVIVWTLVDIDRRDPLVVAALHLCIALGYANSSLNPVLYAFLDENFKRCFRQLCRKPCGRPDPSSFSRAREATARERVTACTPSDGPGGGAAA
T1 sequence (P41145 whole entry, looked up): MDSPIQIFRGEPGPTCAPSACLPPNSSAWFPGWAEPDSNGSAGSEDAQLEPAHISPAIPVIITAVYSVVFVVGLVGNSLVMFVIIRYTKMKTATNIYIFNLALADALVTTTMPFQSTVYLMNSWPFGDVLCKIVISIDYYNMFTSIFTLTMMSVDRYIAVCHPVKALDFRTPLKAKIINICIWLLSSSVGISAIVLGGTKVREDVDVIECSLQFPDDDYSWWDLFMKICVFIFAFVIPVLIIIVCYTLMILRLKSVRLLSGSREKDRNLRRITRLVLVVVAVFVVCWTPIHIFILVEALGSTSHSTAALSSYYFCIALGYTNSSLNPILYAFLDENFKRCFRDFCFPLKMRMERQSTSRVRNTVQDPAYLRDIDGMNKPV
T2 sequence (P34975 whole entry): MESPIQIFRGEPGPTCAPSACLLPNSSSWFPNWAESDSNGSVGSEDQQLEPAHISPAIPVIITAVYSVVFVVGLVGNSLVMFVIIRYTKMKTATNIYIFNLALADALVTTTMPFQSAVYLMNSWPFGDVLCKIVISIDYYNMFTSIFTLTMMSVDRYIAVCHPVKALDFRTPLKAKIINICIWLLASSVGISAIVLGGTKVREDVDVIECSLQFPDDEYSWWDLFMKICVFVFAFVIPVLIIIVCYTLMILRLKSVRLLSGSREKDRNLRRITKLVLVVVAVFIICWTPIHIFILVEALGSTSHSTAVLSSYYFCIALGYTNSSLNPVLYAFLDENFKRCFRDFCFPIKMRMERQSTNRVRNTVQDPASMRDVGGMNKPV
Kappa-type opioid receptor (Rattus norvegicus), sequence (P34975 whole entry): as above
T3 sequence (P32300 whole entry): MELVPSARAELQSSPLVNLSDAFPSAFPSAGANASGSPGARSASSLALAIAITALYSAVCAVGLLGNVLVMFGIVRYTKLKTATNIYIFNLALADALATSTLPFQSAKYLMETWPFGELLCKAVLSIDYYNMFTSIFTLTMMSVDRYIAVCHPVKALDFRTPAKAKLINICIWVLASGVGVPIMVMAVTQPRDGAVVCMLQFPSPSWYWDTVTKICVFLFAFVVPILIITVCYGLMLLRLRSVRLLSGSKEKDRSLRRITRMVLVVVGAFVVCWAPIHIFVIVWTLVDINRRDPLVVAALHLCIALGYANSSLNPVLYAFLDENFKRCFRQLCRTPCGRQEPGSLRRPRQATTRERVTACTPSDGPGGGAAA
Mu-type opioid receptor, sequence (P33535 whole entry): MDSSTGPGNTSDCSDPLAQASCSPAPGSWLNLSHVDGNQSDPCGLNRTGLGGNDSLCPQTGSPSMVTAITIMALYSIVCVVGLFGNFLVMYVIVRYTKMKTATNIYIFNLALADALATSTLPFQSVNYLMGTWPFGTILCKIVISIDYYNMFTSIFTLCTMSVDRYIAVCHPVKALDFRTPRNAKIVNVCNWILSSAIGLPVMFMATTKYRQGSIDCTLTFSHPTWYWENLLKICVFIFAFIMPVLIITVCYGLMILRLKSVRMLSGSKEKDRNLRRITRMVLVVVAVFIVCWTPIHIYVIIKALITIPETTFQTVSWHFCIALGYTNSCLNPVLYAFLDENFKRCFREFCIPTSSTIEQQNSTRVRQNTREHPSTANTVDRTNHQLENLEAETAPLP

## CC(C)C[C@H](NC(=O)[C@@H]1Cc2ccccc2CN1C(=O)CNC(=O)CNC(=O)[C@@H](N)Cc1ccc(O)cc1)C(=O)N[C@@H](CCCN=C(N)N)C(=O)N[C@@H](CCCN=C(N)N)C(=O)N[C@H](C)C(=O)N[C@@H](CCCN=C(N)N)C(=O)N1CCC[C@H]1C(=O)N[C@@H](CCCCN)C(N)=O
[1]
  Ki ratio: kappa/mu/delta
[2]
  Max response: 91%

## CC(C)C[C@H](NC(=O)[C@@H](Cc1ccccc1)NC(=O)CNC(=O)CNC(=O)[C@@H](N)Cc1ccc(O)cc1)C(=O)N[C@@H](CCCN=C(N)N)C(=O)N[C@@H](CCCN=C(N)N)C(=O)N[C@H](C)C(=O)N[C@@H](CCCN=C(N)N)C(=O)N1CCC[C@H]1C(=O)N[C@@H](CCCCN)C(N)=O
[3]; cho
  EC50: 1.24 nM
Mu-type opioid receptor; cho
  Ki: 4.2 nM
[4]; cho
  Ki: 6.57 nM
[2]
  Max response: 100%
[5]; cho
  Ki: 0.11 nM

## CC(C)C[C@H](NC(=O)[C@H](Cc1ccccc1)NC(=O)CNC(=O)CNC(=O)[C@@H](N)Cc1ccc(O)cc1)C(=O)N[C@@H](CCCN=C(N)N)C(=O)N[C@@H](CCCN=C(N)N)C(=O)N[C@H](C)C(=O)N[C@@H](CCCN=C(N)N)C(=O)N1CCC[C@H]1C(=O)N[C@@H](CCCCN)C(N)=O
[3]
  EC50: 515 nM
Mu-type opioid receptor
  Ki: 123 nM
[2]
  Max response: 73%
[5]
  Ki: 8.91 nM
[6]
  Ki: > 10000 nM

## CC(C)C[C@H](NC(=O)C1(NC(=O)CNC(=O)CNC(=O)[C@@H](N)Cc2ccc(O)cc2)Cc2ccccc2C1)C(=O)N[C@@H](CCCN=C(N)N)C(=O)N[C@@H](CCCN=C(N)N)C(=O)N[C@H](C)C(=O)N[C@@H](CCCN=C(N)N)C(=O)N1CCC[C@H]1C(=O)N[C@@H](CCCCN)C(N)=O
Mu-type opioid receptor
  Ki: 364 nM
[4]
  Ki: > 10000 nM
[7]
  Ki ratio: kappa/mu/delta
[2]
  Max response: 39%
[5]
  Ki: 26.5 nM

## CC(C)C[C@H](NC(=O)[C@]1(NC(=O)CNC(=O)CNC(=O)[C@@H](N)Cc2ccc(O)cc2)CCc2ccccc2C1)C(=O)N[C@@H](CCCN=C(N)N)C(=O)N[C@@H](CCCN=C(N)N)C(=O)N[C@H](C)C(=O)N[C@@H](CCCN=C(N)N)C(=O)N1CCC[C@H]1C(=O)N[C@@H](CCCCN)C(N)=O
[2]
  Max response: 74%

## CC(C)C[C@H](NC(=O)[C@@H](Cc1ccccc1)N(C)C(=O)CNC(=O)CNC(=O)[C@@H](N)Cc1ccc(O)cc1)C(=O)N[C@@H](CCCN=C(N)N)C(=O)N[C@@H](CCCN=C(N)N)C(=O)N[C@H](C)C(=O)N[C@@H](CCCN=C(N)N)C(=O)N1CCC[C@H]1C(=O)N[C@@H](CCCCN)C(N)=O
[8]
  Ki ratio: kappa/mu/delta
[2]
  Max response: 99%

## CC(C)C[C@H](NC(=O)[C@H](Cc1ccccc1)N(C)C(=O)CNC(=O)CNC(=O)[C@@H](N)Cc1ccc(O)cc1)C(=O)N[C@@H](CCCN=C(N)N)C(=O)N[C@@H](CCCN=C(N)N)C(=O)N[C@H](C)C(=O)N[C@@H](CCCN=C(N)N)C(=O)N1CCC[C@H]1C(=O)N[C@@H](CCCCN)C(N)=O
[3]; cho
  EC50: 3.56 nM
Mu-type opioid receptor; cho
  Ki: 1.03 nM
[4]; cho
  Ki: 56.1 nM
[5]; cho
  Ki: 0.62 nM

## CC(C)C[C@H](NC(=O)[C@@H](CCc1ccccc1)NC(=O)CNC(=O)CNC(=O)[C@@H](N)Cc1ccc(O)cc1)C(=O)N[C@@H](CCCN=C(N)N)C(=O)N[C@@H](CCCN=C(N)N)C(=O)N[C@H](C)C(=O)N[C@@H](CCCN=C(N)N)C(=O)N1CCC[C@H]1C(=O)N[C@@H](CCCCN)C(N)=O
[3]; cho
  EC50: 5.2 nM
Mu-type opioid receptor; cho
  Ki: 13.7 nM
[4]; cho
  Ki: 190 nM
[2]
  Max response: 95%
[5]
  Ki: 0.66 nM

## CC(C)C[C@H](NC(=O)[C@@]1(NC(=O)CNC(=O)CNC(=O)[C@@H](N)Cc2ccc(O)cc2)CCc2ccccc2C1)C(=O)N[C@@H](CCCN=C(N)N)C(=O)N[C@@H](CCCN=C(N)N)C(=O)N[C@H](C)C(=O)N[C@@H](CCCN=C(N)N)C(=O)N1CCC[C@H]1C(=O)N[C@@H](CCCCN)C(N)=O
[3]
  EC50: 72.4 nM
Mu-type opioid receptor
  Ki: 32.9 nM
[4]
  Ki: > 10000 nM
[2]
  Max response: 96%
[5]
  Ki: 0.89 nM

## CC(C)C[C@H](NC(=O)[C@@](C)(Cc1ccccc1)NC(=O)CNC(=O)CNC(=O)[C@@H](N)Cc1ccc(O)cc1)C(=O)N[C@@H](CCCN=C(N)N)C(=O)N[C@@H](CCCN=C(N)N)C(=O)N[C@H](C)C(=O)N[C@@H](CCCN=C(N)N)C(=O)N1CCC[C@H]1C(=O)N[C@@H](CCCCN)C(N)=O
[3]; cho
  EC50: 36.5 nM
Mu-type opioid receptor; cho
  Ki: 3.24 nM
[4]; cho
  Ki: 157 nM
[2]
  Max response: 100%
[5]; cho
  Ki: 3.2 nM

## CC(C)C[C@H](NC(=O)[C@]1(NC(=O)CNC(=O)CNC(=O)[C@@H](N)Cc2ccc(O)cc2)CCc2ccccc2C1)C(=O)N[C@@H](CCCNC(=N)N)C(=O)N[C@@H](CCCNC(=N)N)C(=O)N[C@H](C)C(=O)N[C@@H](CCCNC(=N)N)C(=O)N1CCC[C@H]1C(=O)N[C@@H](CCCCN)C(N)=O
[3]
  EC50: 573 nM
Mu-type opioid receptor
  Ki: 88.3 nM
[4]
  Ki: > 10000 nM
[5]
  Ki: 9.54 nM

## CC(C)C[C@H](NC(=O)[C@H](CCc1ccccc1)NC(=O)CNC(=O)CNC(=O)[C@@H](N)Cc1ccc(O)cc1)C(=O)N[C@@H](CCCN=C(N)N)C(=O)N[C@@H](CCCN=C(N)N)C(=O)N[C@H](C)C(=O)N[C@@H](CCCN=C(N)N)C(=O)N1CCC[C@H]1C(=O)N[C@@H](CCCCN)C(N)=O
[3]
  EC50: 46.9 nM
Mu-type opioid receptor
  Ki: 47 nM
[4]
  Ki: 5570 nM
[2]
  Max response: 100%
[5]
  Ki: 1.73 nM

## CC(C)C[C@H](NC(=O)[C@@H]1Cc2ccccc2CN1C(=O)CNC(=O)CNC(=O)[C@@H](N)Cc1ccc(O)cc1)C(=O)N[C@@H](CCCNC(=N)N)C(=O)N[C@@H](CCCNC(=N)N)C(=O)N[C@H](C)C(=O)N[C@@H](CCCNC(=N)N)C(=O)N1CCC[C@H]1C(=O)N[C@@H](CCCCN)C(N)=O
[3]
  EC50: 29.4 nM
Mu-type opioid receptor
  Ki: 206 nM
[4]
  Ki: 3590 nM
[5]
  Ki: 4.69 nM
